Measurements taken from ChEMBL document CHEMBL1142148, “Antibiotic susceptibility profile of bifidobacteria as affected by oxgall, acid, and hydrogen peroxide stress” (2007).
In brackets after ≈: the same amount, converted by molar mass.

What was measured:
[1] = tested on: Bifidobacterium longum; assay: Antimicrobial activity against Bifidobacterium longum ATCC 15708; assay type: functional
How it was run: (§1)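 Broth microdilution in MRS plus 0.05% L-cysteine-HCl. Mid-log culture adjusted to OD650 0.1, giving about 2.5 × 10^4 to 5.0 × 10^4 CFU/well, then added to twofold serial dilutions of agent. Plates incubated anaerobically at 37°C for 18 h and read at OD650. MIC is the lowest concentration matching the uninoculated blank OD, taken as the median of four repeats.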

[2] = tested on: Bifidobacterium breve; assay: Antimicrobial activity against Bifidobacterium breve R0070; assay type: functional; how it was run: as §1
[3] = tested on: Bifidobacterium bifidum; assay: Antimicrobial activity against 90 mins oxgall-stressed Bifidobacterium bifidum ATCC 15696 after 18 hrs; assay type: functional
How it was run: (§2)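 Cells pelleted from mid-log MRS culture and resuspended in MRS (initial pH 6.5) with 0.3% (wt/vol) oxgall for 90 min anaerobically at 37°C. They were then regrown in MRS pH 6.5 for 24 h (footnote: 18 h) anaerobically and tested for MIC by the same broth microdilution assay. Median of four repetitions.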

[4] = tested on: Bifidobacterium bifidum; assay: Antimicrobial activity against 90 mins hydrogen peroxide-stressed Bifidobacterium bifidum R0071 after 18 hrs; assay type: functional
How it was run: (§3)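 Stress applied for 90 min at 37°C under anaerobic conditions, using MRS (initial pH 6.5) containing H2O2 at each strain's own inhibitory concentration. The H2O2 level was set beforehand by microplate tolerance testing. Challenged cells were regrown in MRS for 24 h (footnote: 18 h) before MIC testing by broth microdilution. Median of four repetitions.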

[5] = Antimicrobial activity against 90 mins oxgall-stressed Bifidobacterium infantis ATCC 15697 after 18 hrs; assay type: functional, Bifidobacterium longum subsp. infantis; details: Bifidobacterium longum; how it was run: as §2
[6] = tested on: Bifidobacterium pseudolongum; assay: Antimicrobial activity against 90 mins oxgall-stressed Bifidobacterium pseudolongum ATCC 25562 after 18 hrs; assay type: functional; how it was run: as §2
[7] = tested on: Bifidobacterium longum; assay: Antimicrobial activity against 90 mins oxgall-stressed Bifidobacterium longum ATCC 15707 after 18 hrs; assay type: functional; how it was run: as §2
[8] = tested on: Bifidobacterium breve; assay: Antimicrobial activity against 90 mins hydrogen peroxide-stressed Bifidobacterium breve R0070 after 18 hrs; assay type: functional; how it was run: as §3
[9] = tested on: Bifidobacterium pseudolongum; assay: Antimicrobial activity against Bifidobacterium pseudolongum ATCC 25562; assay type: functional; how it was run: as §1
[10] = tested on: Bifidobacterium longum; assay: Antimicrobial activity against Bifidobacterium longum ATCC 15707; assay type: functional; how it was run: as §1
[11] = tested on: Bifidobacterium breve; assay: Antimicrobial activity against 90 mins hydrogen peroxide-stressed Bifidobacterium breve ATCC 15700 after 18 hrs; assay type: functional; how it was run: as §3
[12] = tested on: Bifidobacterium animalis; assay: Antimicrobial activity against Bifidobacterium animalis ATCC 27536; assay type: functional; how it was run: as §1
[13] = tested on: Bifidobacterium breve; assay: Antimicrobial activity against Bifidobacterium breve ATCC 15700; assay type: functional; how it was run: as §1
[14] = tested on: Bifidobacterium longum; assay: Antimicrobial activity against 60 min 1 M HCl-stressed Bifidobacterium longum ATCC 15707 after 18 hrs; assay type: functional
How it was run: (§4)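 Mid-log MRS culture pelleted and resuspended in MRS broth brought to pH 2.0 with 1 M HCl, held anaerobically at 37°C for 60 min, then subcultured in MRS (pH 6.5) for 24 h anaerobically before MIC testing by broth microdilution (as for unstressed cells). Table footnote gives 18 h anaerobic regrowth after the stress. MIC is the median of four repetitions.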

[15] = tested on: Bifidobacterium longum; assay: Antimicrobial activity against 90 mins hydrogen peroxide-stressed Bifidobacterium longum ATCC 15708 after 18 hrs; assay type: functional; how it was run: as §3
[16] = tested on: Bifidobacterium breve; assay: Antimicrobial activity against 90 mins oxgall-stressed Bifidobacterium breve R0070 after 18 hrs; assay type: functional; how it was run: as §2
[17] = tested on: Bifidobacterium longum; assay: Antimicrobial activity against 90 mins hydrogen peroxide-stressed Bifidobacterium longum ATCC 15707 after 18 hrs; assay type: functional; how it was run: as §3
[18] = tested on: Bifidobacterium longum; assay: Antimicrobial activity against 60 min 1 M HCl-stressed Bifidobacterium longum P/N 601377 after 18 hrs; assay type: functional; how it was run: as §4
[19] = tested on: Bifidobacterium animalis; assay: Antimicrobial activity against 90 mins oxgall-stressed Bifidobacterium animalis ATCC 27536 after 18 hrs; assay type: functional; how it was run: as §2
[20] = tested on: Bifidobacterium longum; assay: Antimicrobial activity against 60 min 1 M HCl-stressed Bifidobacterium longum R0175 after 18 hrs; assay type: functional; how it was run: as §4
[21] = tested on: Bifidobacterium thermophilum; assay: Antimicrobial activity against 90 mins oxgall-stressed Bifidobacterium thermophilum ATCC 25866 after 18 hrs; assay type: functional; how it was run: as §2
[22] = tested on: Bifidobacterium bifidum; assay: Antimicrobial activity against 60 min 1 M HCl-stressed Bifidobacterium bifidum BB12 after 18 hrs; assay type: functional; how it was run: as §4
[23] = tested on: Bifidobacterium bifidum; assay: Antimicrobial activity against 90 mins oxgall-stressed Bifidobacterium bifidum R0071 after 18 hrs; assay type: functional; how it was run: as §2
[24] = tested on: Bifidobacterium longum; assay: Antimicrobial activity against 90 mins oxgall-stressed Bifidobacterium longum P/N 601377 after 18 hrs; assay type: functional; how it was run: as §2
[25] = tested on: Bifidobacterium bifidum; assay: Antimicrobial activity against 60 min 1 M HCl-stressed Bifidobacterium bifidum R0071 after 18 hrs; assay type: functional; how it was run: as §4
[26] = tested on: Bifidobacterium longum; assay: Antimicrobial activity against 90 mins oxgall-stressed Bifidobacterium longum ATCC 15708 after 18 hrs; assay type: functional; how it was run: as §2
[27] = tested on: Bifidobacterium longum; assay: Antimicrobial activity against 90 mins hydrogen peroxide-stressed Bifidobacterium longum R0175 after 18 hrs; assay type: functional; how it was run: as §3
[28] = Antimicrobial activity against Bifidobacterium infantis ATCC 15697; assay type: functional, Bifidobacterium longum subsp. infantis; details: Bifidobacterium longum; how it was run: as §1
[29] = tested on: Bifidobacterium longum; assay: Antimicrobial activity against 90 mins hydrogen peroxide-stressed Bifidobacterium longum P/N 601377 after 18 hrs; assay type: functional; how it was run: as §3
[30] = tested on: Bifidobacterium bifidum; assay: Antimicrobial activity against 90 mins hydrogen peroxide-stressed Bifidobacterium bifidum BB12 after 18 hrs; assay type: functional; how it was run: as §3
[31] = tested on: Bifidobacterium bifidum; assay: Antimicrobial activity against Bifidobacterium bifidum ATCC 15696; assay type: functional; how it was run: as §1
[32] = tested on: Bifidobacterium pseudolongum; assay: Antimicrobial activity against 60 min 1 M HCl-stressed Bifidobacterium pseudolongum ATCC 25562 after 18 hrs; assay type: functional; how it was run: as §4
[33] = tested on: Bifidobacterium thermophilum; assay: Antimicrobial activity against Bifidobacterium thermophilum ATCC 25866; assay type: functional; how it was run: as §1
[34] = tested on: Bifidobacterium animalis; assay: Antimicrobial activity against 60 min 1 M HCl-stressed Bifidobacterium animalis ATCC 27536 after 18 hrs; assay type: functional; how it was run: as §4
[35] = tested on: Bifidobacterium longum; assay: Antimicrobial activity against Bifidobacterium longum R0175; assay type: functional; how it was run: as §1
[36] = tested on: Bifidobacterium bifidum; assay: Antimicrobial activity against 90 mins oxgall-stressed Bifidobacterium bifidum BB12 after 18 hrs; assay type: functional; how it was run: as §2
[37] = tested on: Bifidobacterium bifidum; assay: Antimicrobial activity against Bifidobacterium bifidum R0071; assay type: functional; how it was run: as §1
[38] = tested on: Bifidobacterium breve; assay: Antimicrobial activity against 60 min 1 M HCl-stressed Bifidobacterium breve ATCC 15700 after 18 hrs; assay type: functional; how it was run: as §4
[39] = Antimicrobial activity against 60 min 1 M HCl-stressed Bifidobacterium infantis ATCC 15697 after 18 hrs; assay type: functional, Bifidobacterium longum subsp. infantis; details: Bifidobacterium longum; how it was run: as §4
[40] = tested on: Bifidobacterium breve; assay: Antimicrobial activity against 90 mins oxgall-stressed Bifidobacterium breve ATCC 15700 after 18 hrs; assay type: functional; how it was run: as §2
[41] = tested on: Bifidobacterium thermophilum; assay: Antimicrobial activity against 90 mins hydrogen peroxide-stressed Bifidobacterium thermophilum ATCC 25866 after 18 hrs; assay type: functional; how it was run: as §3
[42] = tested on: Bifidobacterium longum; assay: Antimicrobial activity against 90 mins oxgall-stressed Bifidobacterium longum R0175 after 18 hrs; assay type: functional; how it was run: as §2
[43] = tested on: Bifidobacterium thermophilum; assay: Antimicrobial activity against 60 min 1 M HCl-stressed Bifidobacterium thermophilum ATCC 25866 after 18 hrs; assay type: functional; how it was run: as §4
[44] = tested on: Bifidobacterium longum; assay: Antimicrobial activity against Bifidobacterium longum P/N 601377; assay type: functional; how it was run: as §1
[45] = tested on: Bifidobacterium animalis; assay: Antimicrobial activity against 90 mins hydrogen peroxide-stressed Bifidobacterium animalis ATCC 27536 after 18 hrs; assay type: functional; how it was run: as §3
[46] = tested on: Bifidobacterium bifidum; assay: Antimicrobial activity against Bifidobacterium bifidum BB12; assay type: functional; how it was run: as §1
[47] = tested on: Bifidobacterium breve; assay: Antimicrobial activity against 60 min 1 M HCl-stressed Bifidobacterium breve R0070 after 18 hrs; assay type: functional; how it was run: as §4

NC[C@@H]1O[C@H](O[C@H]2[C@@H](O)[C@H](O[C@@H]3[C@@H](O)[C@H](N)C[C@H](N)[C@H]3O[C@H]3O[C@H](CN)[C@@H](O)[C@H](O)[C@H]3N)O[C@@H]2CO)[C@H](N)[C@@H](O)[C@@H]1O [FRAMYCETIN]
MIC [1]: 250 µg/mL (≈ 407 µM) | MIC [2]: 250 µg/mL (≈ 407 µM) | MIC [3]: 250 µg/mL (≈ 407 µM) | MIC [4]: 125 µg/mL (≈ 203 µM) | MIC [5]: 500 µg/mL (≈ 813 µM) | MIC [6]: 250 µg/mL (≈ 407 µM) | MIC [7]: 125 µg/mL (≈ 203 µM) | MIC [8]: 250 µg/mL (≈ 407 µM) | MIC [9]: 250 µg/mL (≈ 407 µM) | MIC [10]: 250 µg/mL (≈ 407 µM) | MIC [11]: 250 µg/mL (≈ 407 µM) | MIC [12]: 250 µg/mL (≈ 407 µM) | MIC [13]: 250 µg/mL (≈ 407 µM) | MIC [14]: 500 µg/mL (≈ 813 µM) | MIC [15]: 250 µg/mL (≈ 407 µM) | MIC [16]: 62.5 µg/mL (≈ 102 µM) | MIC [17]: 250 µg/mL (≈ 407 µM) | MIC [18]: 250 µg/mL (≈ 407 µM) | MIC [19]: 125 µg/mL (≈ 203 µM) | MIC [20]: 250 µg/mL (≈ 407 µM) | MIC [21]: 125 µg/mL (≈ 203 µM) | MIC [22]: 125 µg/mL (≈ 203 µM) | MIC [23]: 62.5 µg/mL (≈ 102 µM) | MIC [24]: 62.5 µg/mL (≈ 102 µM) | MIC [25]: 250 µg/mL (≈ 407 µM) | MIC [26]: 500 µg/mL (≈ 813 µM) | MIC [27]: 125 µg/mL (≈ 203 µM) | MIC [28]: 250 µg/mL (≈ 407 µM) | MIC [29]: 125 µg/mL (≈ 203 µM) | MIC [30]: 250 µg/mL (≈ 407 µM) | MIC [31]: 250 µg/mL (≈ 407 µM) | MIC [32]: 250 µg/mL (≈ 407 µM) | MIC [33]: 250 µg/mL (≈ 407 µM) | MIC [34]: 250 µg/mL (≈ 407 µM) | MIC [35]: 250 µg/mL (≈ 407 µM) | MIC [36]: 250 µg/mL (≈ 407 µM) | MIC [37]: 250 µg/mL (≈ 407 µM) | MIC [38]: 125 µg/mL (≈ 203 µM) | MIC [39]: 250 µg/mL (≈ 407 µM) | MIC [40]: 125 µg/mL (≈ 203 µM) | MIC [41]: 500 µg/mL (≈ 813 µM) | MIC [42]: 62.5 µg/mL (≈ 102 µM) | MIC [43]: 250 µg/mL (≈ 407 µM) | MIC [44]: 125 µg/mL (≈ 203 µM) | MIC [45]: 500 µg/mL (≈ 813 µM) | MIC [46]: 250 µg/mL (≈ 407 µM) | MIC [47]: 250 µg/mL (≈ 407 µM)
